Experimental data taken from ChEMBL document CHEMBL1275556, “High prevalence of plasmid-mediated quinolone resistance genes qnr and aac(6')-Ib-cr in clinical isolates of Enterobacteriaceae from nine teaching hospitals in China” (2008).
Values after ≈ are worked out from the molar mass of the structure shown.

Tests used:
Citrobacter freundii [1] = test: Antimicrobial activity against aac(6')-Ib-cr-positive Citrobacter freundii JS33 harboring GyrA T83I mutant, wild-type ParC, GyrB, qnrA and qnrB genes by agar dilution method in presence of Tazobactam; assay type: functional
Outline: (§1)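 MICs were determined by the CLSI agar dilution method (M7-A7) and interpreted against CLSI M100-S17 breakpoints.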

Enterobacter cloacae [2] = test: Antimicrobial activity against aac(6')-Ib-cr-negative Enterobacter cloacae GZ51T harboring qnrA gene by agar dilution method in presence of Tazobactam; assay type: functional; outline: as §1
Enterobacter cloacae [3] = test: Antimicrobial activity against aac(6')-Ib-cr-positive Enterobacter cloacae FJ63 harboring GyrA S83I, GyrA D87A, ParC S80I mutant, wild-type GyrB and qnrS genes by agar dilution method in presence of Tazobactam; assay type: functional; outline: as §1
Klebsiella pneumoniae [4] = test: Antimicrobial activity against aac(6')-Ib-cr-positive Klebsiella pneumoniae WH99 harboring wild-type GyrA, ParC, GyrB and qnrB genes by agar dilution method in presence of Tazobactam; assay type: functional
Outline: (§2)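 MICs measured by CLSI agar dilution (M7-A7) and interpreted against CLSI M100-S17 breakpoints. Strains were clinical Enterobacteriaceae isolates or the azide-resistant E. coli J53 recipient.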

Citrobacter freundii [5] = test: Antimicrobial activity against aac(6')-Ib-cr-positive Citrobacter freundii PU55 harboring GyrA T83I, ParC S80I mutant, wild-type GyrB, qnrA genes by agar dilution method in presence of Tazobactam; assay type: functional
Outline: (§3)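 MICs were determined by CLSI agar dilution (M7-A7) and interpreted by CLSI M100-S17 breakpoints. The curator's line names the β-lactamase inhibitor added.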

Citrobacter freundii [6] = test: Antimicrobial activity against aac(6')-Ib-cr-positive Citrobacter freundii JN1 harboring GyrA T83I, ParC S80I mutant, wild-type GyrB and qnrA genes by agar dilution method in presence of Tazobactam; assay type: functional; outline: as §3
Klebsiella pneumoniae [7] = test: Antimicrobial activity against aac(6')-Ib-cr-positive Klebsiella pneumoniae GZ40 harboring GyrA S83I, ParC S80I mutant, wild-type GyrB and qnrB genes by agar dilution method in presence of Tazobactam; assay type: functional; outline: as §1
Klebsiella pneumoniae [8] = test: Antimicrobial activity against aac(6')-Ib-cr-positive Klebsiella pneumoniae SY26 harboring GyrA S83I, ParC S80I mutant, wild-type GyrB and qnrB genes by agar dilution method in presence of Tazobactam; assay type: functional; outline: as §2
Enterobacter cloacae [9] = test: Antimicrobial activity against aac(6')-Ib-cr-negative Enterobacter cloacae GZ51 harboring qnrA gene by agar dilution method in presence of Tazobactam; assay type: functional; outline: as §1
Klebsiella pneumoniae [10] = test: Antimicrobial activity against aac(6')-Ib-cr-positive Klebsiella pneumoniae WH99T harboring qnrB gene by agar dilution method in presence of Tazobactam; assay type: functional
Outline: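 Transconjugants were made by conjugating a qnr/aac(6')-Ib-cr donor with azide-resistant E. coli J53. Selection used Trypticase soy agar with sodium azide 150 µg/ml and sulfamethoxazole 180 µg/ml. […] MICs were read by CLSI agar dilution (M7-A7) and interpreted per M100-S17.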

Enterobacter cloacae [11] = test: Antimicrobial activity against aac(6')-Ib-cr-negative Enterobacter cloacae FJ67T harboring qnrS gene by agar dilution method in presence of Tazobactam; assay type: functional; outline: as §1
Enterobacter cloacae [12] = test: Antimicrobial activity against aac(6')-Ib-cr-negative Enterobacter cloacae WH42 harboring wild-type GyrA, ParC, GyrB and qnrA genes by agar dilution method in presence of Tazobactam; assay type: functional; outline: as §2
Escherichia coli [13] = test: Antimicrobial activity against Escherichia coli J53 harboring wild-type GyrA, ParC, GyrB genes by agar dilution method
Escherichia coli [14] = test: Antimicrobial activity against aac(6')-Ib-cr-positive Escherichia coli FJ3 harboring GyrA S83L, ParC S80R mutant, wild-type GyrB and qnrB genes by agar dilution method in presence of clavulanic acid; assay type: functional; outline: as §3
Enterobacter cloacae [15] = test: Antimicrobial activity against aac(6')-Ib-cr-negative Enterobacter cloacae GZ51 harboring qnrA gene by agar dilution method in presence of clavulanic acid; assay type: functional; outline: as §3
Enterobacter cloacae [16] = test: Antimicrobial activity against aac(6')-Ib-cr-negative Enterobacter cloacae GZ51 harboring qnrA gene by agar dilution method; assay type: functional
Citrobacter freundii [17] = test: Antimicrobial activity against aac(6')-Ib-cr-positive Citrobacter freundii TJ15T harboring wild-type GyrA, ParC, GyrB genes by agar dilution method in presence of clavulanic acid; assay type: functional; outline: as §1
Enterobacter cloacae [18] = test: Antimicrobial activity against aac(6')-Ib-cr-negative Enterobacter cloacae FJ61 harboring GyrA S83I, GyrA D87A, ParC S80I mutant, wild-type GyrB and qnrS genes by agar dilution method; assay type: functional
Citrobacter freundii [19] = test: Antimicrobial activity against aac(6')-Ib-cr-positive Citrobacter freundii JN1T by agar dilution method in presence of clavulanic acid; assay type: functional
Outline: (§4)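 Transconjugants came from conjugation of qnr and/or aac(6')-Ib-cr-carrying donors with azide-resistant E. coli J53. […] MICs were determined by CLSI agar dilution (M7-A7) and interpreted by M100-S17.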

Klebsiella pneumoniae [20] = test: Antimicrobial activity against aac(6')-Ib-cr-positive Klebsiella pneumoniae JN132 harboring GyrA S83I, ParC S80I mutant, wild-type GyrB and qnrB genes by agar dilution method in presence of clavulanic acid; assay type: functional; outline: as §2
Escherichia coli [21] = test: Antimicrobial activity against aac(6')-Ib-cr-positive Escherichia coli FJ3 harboring GyrA S83L, ParC S80R mutant, wild-type GyrB and qnrB genes by agar dilution method; assay type: functional; outline: as §1
Citrobacter freundii [22] = test: Antimicrobial activity against aac(6')-Ib-cr-positive Citrobacter freundii JN1T by agar dilution method; assay type: functional; outline: as §1
Citrobacter freundii [23] = test: Antimicrobial activity against aac(6')-Ib-cr-negative Citrobacter freundii JN64 harboring GyrA T83I, wild-type ParC, GyrB and qnrA genes by agar dilution method; assay type: functional; outline: as §1
Enterobacter cloacae [24] = test: Antimicrobial activity against aac(6')-Ib-cr-negative Enterobacter cloacae FJ61T harboring qnrS gene by agar dilution method; assay type: functional
Citrobacter freundii [25] = test: Antimicrobial activity against aac(6')-Ib-cr-positive Citrobacter freundii JS33 harboring GyrA T83I mutant, wild-type ParC, GyrB, qnrA and qnrB genes by agar dilution method; assay type: functional; outline: as §1
Citrobacter freundii [26] = test: Antimicrobial activity against aac(6')-Ib-cr-positive Citrobacter freundii PU55T harboring wild-type GyrA, ParC, GyrB and qnrA genes by agar dilution method in presence of clavulanic acid; assay type: functional; outline: as §4
Enterobacter cloacae [27] = test: Antimicrobial activity against aac(6')-Ib-cr-negative Enterobacter cloacae FJ67 harboring […] and qnrS genes by agar dilution method in presence of clavulanic acid; assay type: functional; outline: as §1
Enterobacter cloacae [28] = test: Antimicrobial activity against aac(6')-Ib-cr-negative Enterobacter cloacae WH42T harboring qnrA gene by agar dilution method; assay type: functional
Enterobacter cloacae [29] = test: Antimicrobial activity against aac(6')-Ib-cr-negative Enterobacter cloacae SH39 harboring GyrA S83I, ParC S80I mutant, wild-type GyrB and qnrA genes by agar dilution method; assay type: functional
Klebsiella pneumoniae [30] = test: Antimicrobial activity against aac(6')-Ib-cr-positive Klebsiella pneumoniae GZ40T harboring qnrB gene by agar dilution method in presence of clavulanic acid; assay type: functional; outline: as §4
Enterobacter cloacae [31] = test: Antimicrobial activity against aac(6')-Ib-cr-negative Enterobacter cloacae SH39 harboring GyrA S83I, ParC S80I mutant, wild-type GyrB and qnrA genes by agar dilution method in presence of clavulanic acid; assay type: functional; outline: as §3
Klebsiella pneumoniae [32] = test: Antimicrobial activity against aac(6')-Ib-cr-positive Klebsiella pneumoniae WH99T harboring qnrB gene by agar dilution method in presence of clavulanic acid; assay type: functional; outline: as §4

## CCN1CCN(C(=O)N[C@@H](C(=O)N[C@@H]2C(=O)N3[C@@H]2SC(C)(C)[C@@H]3C(=O)O)c2ccccc2)C(=O)C1=O [PIPERACILLIN]
Citrobacter freundii [1]
  MIC: 8 µg/mL
Enterobacter cloacae [2]
  MIC: 2 µg/mL
Enterobacter cloacae [3]
  MIC: > 256 µg/mL
Klebsiella pneumoniae [4]
  MIC: 8 µg/mL
Citrobacter freundii [5]
  MIC: 64 µg/mL
Citrobacter freundii [6]
  MIC: 16 µg/mL
Klebsiella pneumoniae [7]
  MIC: > 256 µg/mL
Klebsiella pneumoniae [8]
  MIC: 16 µg/mL
Enterobacter cloacae [9]
  MIC: 2 µg/mL
Klebsiella pneumoniae [10]
  MIC: 2 µg/mL
Enterobacter cloacae [11]
  MIC: 1 µg/mL
Enterobacter cloacae [12]
  MIC: 64 µg/mL

## CO/N=C(\C(=O)N[C@@H]1C(=O)N2C(C(=O)O)=C(COC(C)=O)CS[C@H]12)c1csc(N)n1 [CEFOTAXIME]
Escherichia coli [13]
  MIC: 0.032 µg/mL (≈ 0.0703 µM)
Escherichia coli [14]
  MIC: 0.032 µg/mL
Enterobacter cloacae [15]
  MIC: 32 µg/mL
Enterobacter cloacae [16]
  MIC: 64 µg/mL (≈ 141 µM)
Citrobacter freundii [17]
  MIC: 0.125 µg/mL
Enterobacter cloacae [18]
  MIC: 256 µg/mL (≈ 562 µM)
Citrobacter freundii [19]
  MIC: 0.032 µg/mL
Klebsiella pneumoniae [20]
  MIC: 1 µg/mL
Escherichia coli [21]
  MIC: 128 µg/mL (≈ 281 µM)
Citrobacter freundii [22]
  MIC: 8 µg/mL (≈ 17.6 µM)
Citrobacter freundii [23]
  MIC: 256 µg/mL (≈ 562 µM)
Enterobacter cloacae [24]
  MIC: 0.032 µg/mL (≈ 0.0703 µM)
Citrobacter freundii [25]
  MIC: 8 µg/mL (≈ 17.6 µM)
Citrobacter freundii [26]
  MIC: 0.032 µg/mL
Enterobacter cloacae [27]
  MIC: 0.25 µg/mL
Enterobacter cloacae [28]
  MIC: 8 µg/mL (≈ 17.6 µM)
Enterobacter cloacae [29]
  MIC: 4 µg/mL (≈ 8.78 µM)
Klebsiella pneumoniae [30]
  MIC: 0.032 µg/mL
Enterobacter cloacae [31]
  MIC: 32 µg/mL
Klebsiella pneumoniae [32]
  MIC: 0.064 µg/mL
